Measured values as given in ChEMBL document CHEMBL4382192, “Discovery of a potent dual ALK and EGFR T790M inhibitor” (Eur J Med Chem, 2017).

Assays:
[1] = molecular target: Serine/threonine-protein kinase PLK4 (Homo sapiens) (UniProt O00444); assay: Binding affinity to wild-type human partial length PLK4 (M1 to S273 residues) expressed in mammalian expression system assessed as residual binding level at 1 uM by Kinomescan method relative to control
[2] = system: Tyrosine-protein kinase ABL1 (Homo sapiens), P00519 [F317L]; assay: Binding affinity to human non-phosphorylated ABL1 F317L mutant (S229 to K512 residues) expressed in mammalian expression system assessed as residual binding level at 1 uM by Kinomescan method relative to control
In short: (§1)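 Kinome-wide selectivity panel run by the KINOMEscan method, with the test compound at a single concentration of 1 μM. Wild-type and mutant kinases were profiled in the same screen.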

[3] = molecular target: Ribosomal protein S6 kinase alpha-2 (Homo sapiens) (UniProt Q15349); assay: Binding affinity to wild-type human partial length C-terminal RSK3 kinase domain 2 (V403 to K700 residues) expressed in bacterial expression system assessed as residual binding level at 1 uM by Kinomescan method relative to control
[4] = molecular target: Cyclin-dependent kinase 16 (Homo sapiens) (UniProt Q00536); assay: Binding affinity to wild-type human partial length PCTK1 (G160 to A474 residues) expressed in mammalian expression system assessed as residual binding level at 1 uM by Kinomescan method relative to control
[5] = molecular target: Cyclin-dependent kinase-like 3 (Homo sapiens) (UniProt Q8IVW4); assay: Binding affinity to wild-type human partial length CDKL3 (M1 to D327 residues) expressed in bacterial expression system assessed as residual binding level at 1 uM by Kinomescan method relative to control
[6] = molecular target: RAC-gamma serine/threonine-protein kinase (Homo sapiens) (UniProt Q9Y243); assay: Binding affinity to wild-type human partial length AKT3 expressed in bacterial expression system assessed as residual binding level at 1 uM by Kinomescan method relative to control
[7] = system: Phosphatidylinositol 4,5-bisphosphate 3-kinase catalytic subunit alpha isoform (Homo sapiens), P42336 [E542K]; assay: Binding affinity to human partial length PIK3CA E542K mutant (R108 to N1068 residues) expressed in mammalian expression system assessed as residual binding level at 1 uM by Kinomescan method relative to control
[8] = system: Tyrosine-protein kinase ABL1 (Homo sapiens), P00519 [H396P]; assay: Binding affinity to human phosphorylated ABL1 H396P mutant (S229 to K512 residues) expressed in mammalian expression system assessed as residual binding level at 1 uM by Kinomescan method relative to control; in short: as §1
[9] = molecular target: Mitogen-activated protein kinase kinase kinase 20 (Homo sapiens) (UniProt Q9NYL2); assay: Binding affinity to wild-type human partial length ZAK (M1 to L331 residues) expressed in bacterial expression system assessed as residual binding level at 1 uM by Kinomescan method relative to control
[10] = molecular target: Myotonin-protein kinase (Homo sapiens) (UniProt Q09013); assay: Binding affinity to wild-type human partial length DMPK (V47 to V415 residues) expressed in bacterial expression system assessed as residual binding level at 1 uM by Kinomescan method relative to control
[11] = molecular target: Serine/threonine-protein kinase 38-like (Homo sapiens) (UniProt Q9Y2H1); assay: Binding affinity to wild-type human partial length NDR2 (N34 to E447 residues) expressed in bacterial expression system assessed as residual binding level at 1 uM by Kinomescan method relative to control
[12] = molecular target: Inhibitor of nuclear factor kappa-B kinase subunit beta (Homo sapiens) (UniProt O14920); assay: Binding affinity to wild-type human full length IKK-beta (M1 to S756 residues) expressed in mammalian expression system assessed as residual binding level at 1 uM by Kinomescan method relative to control
In short: (§2)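 Single-point kinome-wide KINOMEscan binding panel, test compound at 1 μM, run by the provider's standard protocol.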

[13] = Drug uptake in mouse lung at 2 mg/kg, iv after 8 hrs; type: ADME, organism-based; conditions: read-out: Drug uptake
[14] = molecular target: Serine/threonine-protein kinase D1 (Homo sapiens) (UniProt Q15139); assay: Binding affinity to wild-type human partial length PRKD1 (G551 to E870 residues) expressed in bacterial expression system assessed as residual binding level at 1 uM by Kinomescan method relative to control
[15] = molecular target: Cyclin-dependent kinase 9 (Homo sapiens) (UniProt P50750); assay: Binding affinity to wild-type human full length CDK9 (M1 to F372 residues) expressed in bacterial expression system assessed as residual binding level at 1 uM by Kinomescan method relative to control
[16] = molecular target: Ephrin type-B receptor 1 (Homo sapiens) (UniProt P54762); assay: Binding affinity to wild-type human partial length EPHB1 (P589 to T911 residues) expressed in bacterial expression system assessed as residual binding level at 1 uM by Kinomescan method relative to control
[17] = system: Tyrosine-protein kinase ABL1 (Homo sapiens), P00519 [H396P]; assay: Binding affinity to human non-phosphorylated ABL1 H396P mutant (S229 to K512 residues) expressed in mammalian expression system assessed as residual binding level at 1 uM by Kinomescan method relative to control; in short: as §1
[18] = molecular target: Ephrin type-A receptor 3 (Homo sapiens) (UniProt P29320); assay: Binding affinity to wild-type human partial length EPHA3 (D604 to K889 residues) expressed in bacterial expression system assessed as residual binding level at 1 uM by Kinomescan method relative to control
[19] = molecular target: Dual specificity mitogen-activated protein kinase kinase 6 (Homo sapiens) (UniProt P52564); assay: Binding affinity to wild-type human partial length MEK6 (K36 to D334 residues) expressed in bacterial expression system assessed as residual binding level at 1 uM by Kinomescan method relative to control
[20] = molecular target: Serine/threonine-protein kinase Sgk3 (Homo sapiens) (UniProt Q96BR1); assay: Binding affinity to wild-type human partial length SGK3 (M119 to L496 residues) expressed in mammalian expression system assessed as residual binding level at 1 uM by Kinomescan method relative to control
[21] = molecular target: Tyrosine-protein kinase ABL1 (Homo sapiens) (UniProt P00519); assay: Binding affinity to wild-type human phosphorylated ABL1 (S229 to K512 residues) expressed in mammalian expression system assessed as residual binding level at 1 uM by Kinomescan method relative to control
[22] = molecular target: Serine/threonine-protein kinase STK11 (Homo sapiens) (UniProt Q15831); assay: Binding affinity to wild-type human full length LKB1 (M1 to Q433 residues) expressed in bacterial expression system assessed as residual binding level at 1 uM by Kinomescan method relative to control; in short: as §2
[23] = molecular target: Serine/threonine-protein kinase pim-1 (Homo sapiens) (UniProt P11309); assay: Binding affinity to wild-type human partial length PIM1 (A15 to K313 residues) expressed in bacterial expression system assessed as residual binding level at 1 uM by Kinomescan method relative to control
[24] = molecular target: Activin receptor type-1 (Homo sapiens) (UniProt Q04771); assay: Binding affinity to wild-type human ACVR1 (C188 to C509 residues) expressed in bacterial expression system assessed as residual binding level at 1 uM by Kinomescan method relative to control

`C=CC(=O)Nc1cc(Nc2ncc(Cl)c(Nc3ccccc3S(=O)(=O)C(C)C)n2)c(OC)cc1N(C)CCN(C)C` gave an Activity [1] of 0.35%, an Activity [2] of 0.8% and an Activity [3] of 27%. It also gave an Activity [4] of 91%, an Activity [5] of 66% and an Activity [6] of 100%. The Activity [7] was 72%, the Activity [8] was 5.5% and the Activity [9] was 86%. The Activity [10] was 91%, the Activity [11] was 54% and the Activity [12] was 96%. The concentration at 8 h [13] was 110 nM, the Activity [14] was 1.2% and the Activity [15] was 80%. The Activity [16] was 38%, the Activity [17] was 2.3% and the Activity [18] was 77%. It also gave an Activity [19] of 66%, an Activity [20] of 53% and an Activity [21] of 7.5%. It also gave an Activity [22] of 88%, an Activity [23] of 83% and an Activity [24] of 9%.
